Key:
[1] = biological target: Matrix metalloproteinase-9 (Homo sapiens, UniProt P14780); test: Inhibition of recombinant human MMP-9 using Mca-Lys-Pro-Leu-Gly-Leu-Dap(Dnp)-Ala-Arg-NH2 as substrate incubated for 4 hrs measured every 15 secs for 20 mins by fluorimetric assay
In short: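 Pro-MMP-9 was activated with 1 mM APMA for 1 h at 37 °C and used at 1.3 nM final. Inhibitor was incubated with enzyme for 4 h at 25 °C in Tris 50 mM pH 7.5, NaCl 150 mM, CaCl2 10 mM, 0.05% Brij-35, 1% DMSO. Substrate was at 2 µM final, ex 325/em 400 nm, in duplicate. IC50 was obtained from vi/vo = 1/(1+[I]/IC50).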

[2] = biological target: T1, Disintegrin and metalloproteinase domain-containing protein 17 (Homo sapiens, UniProt P78536); test: Inhibition of recombinant human ADAM-17 using Mca-Lys-Pro-Leu-Gly-Leu-Dap(Dnp)-Ala-Arg-NH2 as substrate incubated for 30 mins measured every 15 secs for 20 mins by fluorimetric assay
T1 sequence (P78536 whole entry, the tested form may be a part): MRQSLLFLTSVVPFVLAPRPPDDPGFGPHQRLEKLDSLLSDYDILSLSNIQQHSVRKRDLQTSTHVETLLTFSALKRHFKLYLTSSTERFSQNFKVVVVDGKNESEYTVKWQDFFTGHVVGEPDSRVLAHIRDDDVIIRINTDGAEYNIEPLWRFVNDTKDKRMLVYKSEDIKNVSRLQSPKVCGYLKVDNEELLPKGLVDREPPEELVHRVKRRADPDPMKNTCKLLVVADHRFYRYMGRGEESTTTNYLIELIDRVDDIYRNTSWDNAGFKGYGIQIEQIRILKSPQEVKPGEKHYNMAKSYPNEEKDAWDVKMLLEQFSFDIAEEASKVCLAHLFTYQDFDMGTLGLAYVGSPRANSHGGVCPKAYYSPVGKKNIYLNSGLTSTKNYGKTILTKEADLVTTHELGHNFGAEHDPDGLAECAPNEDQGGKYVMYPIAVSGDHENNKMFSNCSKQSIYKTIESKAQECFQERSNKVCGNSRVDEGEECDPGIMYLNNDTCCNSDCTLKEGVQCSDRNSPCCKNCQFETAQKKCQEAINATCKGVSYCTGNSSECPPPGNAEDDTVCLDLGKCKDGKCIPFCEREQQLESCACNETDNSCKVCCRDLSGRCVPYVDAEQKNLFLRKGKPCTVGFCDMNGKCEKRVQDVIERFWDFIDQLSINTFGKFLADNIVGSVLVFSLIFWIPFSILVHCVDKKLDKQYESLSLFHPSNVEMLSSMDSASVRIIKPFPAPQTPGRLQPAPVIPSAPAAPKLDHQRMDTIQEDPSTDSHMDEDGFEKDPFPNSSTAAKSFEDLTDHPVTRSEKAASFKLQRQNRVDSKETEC
In short: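 Enzyme at 5 nM final was preincubated with inhibitor for 30 min at 37 °C in Tris 25 mM pH 9, ZnCl2 25 µM, 0.005% Brij-35. Substrate was at 2 µM final. Fluorescence increase (ex 325/em 400 nm) gave initial rates, in duplicate. IC50 was derived from vi/vo = 1/(1+[I]/IC50).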

[3] = biological target: Matrix metalloproteinase-14 (Homo sapiens, UniProt P50281); test: Inhibition of recombinant human MMP-14 catalytic domain using Mca-Lys-Pro-Leu-Gly-Leu-Dap(Dnp)-Ala-Arg-NH2 as substrate incubated for 4 hrs measured every 15 secs for 20 mins by fluorimetric assay
In short: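 MMP-14 catalytic domain was used at 1.0 nM final with no activation step. It was incubated with inhibitor for 4 h at 25 °C in Tris 50 mM pH 7.5 buffer with NaCl 150 mM, CaCl2 10 mM, 0.05% Brij-35 and 1% DMSO. Substrate was at 2 µM final, ex 325/em 400 nm, duplicate wells. IC50 was fitted by vi/vo = 1/(1+[I]/IC50).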

[4] = biological target: 72 kDa type IV collagenase (Homo sapiens, UniProt P08253); test: Inhibition of recombinant human MMP-2 using Mca-Lys-Pro-Leu-Gly-Leu-Dap(Dnp)-Ala-Arg-NH2 as substrate incubated for 4 hrs measured every 15 secs for 20 mins by fluorimetric assay
72 kDa type IV collagenase, sequence (P08253 whole entry): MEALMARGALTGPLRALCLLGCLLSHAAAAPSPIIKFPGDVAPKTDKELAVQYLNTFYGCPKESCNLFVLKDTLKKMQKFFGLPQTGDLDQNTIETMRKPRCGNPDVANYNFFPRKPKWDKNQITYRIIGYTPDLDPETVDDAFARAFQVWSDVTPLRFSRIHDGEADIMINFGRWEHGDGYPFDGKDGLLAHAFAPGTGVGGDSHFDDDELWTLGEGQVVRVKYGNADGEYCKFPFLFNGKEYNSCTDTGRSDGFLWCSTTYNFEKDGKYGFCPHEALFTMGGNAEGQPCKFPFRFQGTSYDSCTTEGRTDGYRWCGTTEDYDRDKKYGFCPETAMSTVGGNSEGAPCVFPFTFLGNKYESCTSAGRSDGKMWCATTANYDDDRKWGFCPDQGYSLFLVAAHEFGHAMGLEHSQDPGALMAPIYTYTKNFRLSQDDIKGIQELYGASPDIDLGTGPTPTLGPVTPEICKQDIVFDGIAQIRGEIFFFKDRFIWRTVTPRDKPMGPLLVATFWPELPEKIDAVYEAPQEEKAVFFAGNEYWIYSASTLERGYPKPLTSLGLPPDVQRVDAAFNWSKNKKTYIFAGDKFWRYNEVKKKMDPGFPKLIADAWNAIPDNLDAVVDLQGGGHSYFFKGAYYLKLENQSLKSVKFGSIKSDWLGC
In short: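 Pro-MMP-2 was activated with 2 mM APMA for 1 h at 37 °C and used at 0.56 nM final. It was preincubated with inhibitor for 4 h at 25 °C in Tris 50 mM pH 7.5 buffer containing NaCl, CaCl2, Brij-35 and 1% DMSO. Substrate was at 2 µM final, ex 325/em 400 nm, run in duplicate. IC50 was taken from initial-velocity ratios, vi/vo = 1/(1+[I]/IC50).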

Interstitial collagenase = biological target: T2, Interstitial collagenase (Homo sapiens, UniProt P03956); test: Inhibition of recombinant human MMP-1 using Mca-Lys-Pro-Leu-Gly-Leu-Dap(Dnp)-Ala-Arg-NH2 as substrate incubated for 4 hrs measured every 15 secs for 20 mins by fluorimetric assay
T2 sequence (P03956 whole entry): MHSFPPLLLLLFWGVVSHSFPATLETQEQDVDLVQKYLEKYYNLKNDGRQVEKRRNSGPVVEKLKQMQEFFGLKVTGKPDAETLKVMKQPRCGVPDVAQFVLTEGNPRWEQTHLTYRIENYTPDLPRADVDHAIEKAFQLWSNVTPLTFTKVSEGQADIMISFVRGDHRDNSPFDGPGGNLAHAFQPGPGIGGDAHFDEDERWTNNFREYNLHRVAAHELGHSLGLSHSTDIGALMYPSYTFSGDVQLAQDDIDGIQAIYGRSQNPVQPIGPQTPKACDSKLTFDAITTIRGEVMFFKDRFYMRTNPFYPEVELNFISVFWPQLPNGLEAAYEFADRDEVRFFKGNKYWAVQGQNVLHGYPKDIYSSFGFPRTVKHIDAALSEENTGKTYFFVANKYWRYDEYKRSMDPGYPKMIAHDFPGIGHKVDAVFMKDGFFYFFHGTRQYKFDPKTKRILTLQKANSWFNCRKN
In short: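 Pro-MMP-1 was activated with 2 mM APMA for 2 h at 37 °C. Enzyme (2.0 nM final) was incubated with inhibitor in Tris 50 mM pH 7.5, NaCl 150 mM, CaCl2 10 mM, 0.05% Brij-35, 1% DMSO for 4 h at 25 °C. Substrate was added at 2 µM final. Fluorescence (ex 325/em 400 nm) was read for initial rates, in duplicate. IC50 came from vi/vo = 1/(1+[I]/IC50).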

[5] = biological target: T1, Disintegrin and metalloproteinase domain-containing protein 17; test: Inhibition of ADAM-17 in human SKOV3 cells transfected with luciferase gene assessed as inhibition of pervanadate-induced sALCAM release incubated for 30 mins prior to pervanadate induction measured after 90 mins by ELISA; type: cell-based, SK-OV-3
[6] = biological target: T3, Disintegrin and metalloproteinase domain-containing protein 10 (Homo sapiens, UniProt O14672); test: Inhibition of recombinant human ADAM-10 using Mca-Lys-Pro-Leu-Gly-Leu-Dap(Dnp)-Ala-Arg-NH2 as substrate incubated for 1 hr measured every 15 secs for 20 mins by fluorimetric assay
T3 sequence (O14672 whole entry): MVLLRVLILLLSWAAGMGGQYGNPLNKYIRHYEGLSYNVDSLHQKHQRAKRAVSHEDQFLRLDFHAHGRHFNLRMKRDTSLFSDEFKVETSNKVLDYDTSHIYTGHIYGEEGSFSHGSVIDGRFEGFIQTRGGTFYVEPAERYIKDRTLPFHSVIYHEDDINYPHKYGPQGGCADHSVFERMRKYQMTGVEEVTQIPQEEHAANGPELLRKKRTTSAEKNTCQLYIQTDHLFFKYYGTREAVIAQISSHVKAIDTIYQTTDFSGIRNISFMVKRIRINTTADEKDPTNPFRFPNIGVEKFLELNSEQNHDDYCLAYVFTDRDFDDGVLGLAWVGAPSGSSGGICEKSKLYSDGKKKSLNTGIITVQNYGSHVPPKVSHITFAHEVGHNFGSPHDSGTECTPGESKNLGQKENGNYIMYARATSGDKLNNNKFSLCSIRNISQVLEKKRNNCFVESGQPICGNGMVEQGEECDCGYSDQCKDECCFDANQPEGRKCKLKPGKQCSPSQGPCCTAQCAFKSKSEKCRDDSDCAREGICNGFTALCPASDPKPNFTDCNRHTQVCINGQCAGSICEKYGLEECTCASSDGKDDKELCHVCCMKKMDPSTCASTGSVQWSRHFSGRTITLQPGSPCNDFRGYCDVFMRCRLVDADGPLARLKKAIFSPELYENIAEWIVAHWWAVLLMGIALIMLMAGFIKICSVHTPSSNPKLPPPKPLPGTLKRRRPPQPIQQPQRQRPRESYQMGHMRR
In short: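 Enzyme at 20 nM final was preincubated with inhibitor for 1 h at 37 °C in pH 9 buffer (Tris 25 mM, ZnCl2 25 µM, 0.005% Brij-35). Substrate was at 10 µM final. Fluorescence (ex 325/em 400 nm) was followed for initial velocity, in duplicate. IC50 was calculated with vi/vo = 1/(1+[I]/IC50).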

[7] = Cytotoxicity against human A2774 cells assessed as cell viability at 0.01 to 10 uM after 24 to 72 hrs by MTT assay; type: cell-based; details: a2774, 10 µM
A2780 = test: Cytotoxicity against human A2780 cells assessed as cell viability at 0.01 to 10 uM after 24 to 72 hrs by MTT assay; type: cell-based; details: a2780, 10 µM
[8] = biological target: T1, Disintegrin and metalloproteinase domain-containing protein 17; test: Inhibition of ADAM-17 in human A2774 cells assessed as inhibition of EGF-induced sALCAM release incubated for 30 mins prior to EGF induction measured after 18 hrs by ELISA; type: cell-based
[9] = biological target: T1, Disintegrin and metalloproteinase domain-containing protein 17; test: Inhibition of ADAM-17 in human A2774 cells assessed as inhibition of pervanadate-induced sALCAM release incubated for 30 mins prior to pervanadate induction measured after 90 mins by ELISA; type: cell-based
[10] = biological target: T1, Disintegrin and metalloproteinase domain-containing protein 17; test: Inhibition of ADAM-17 in human A2780 cells assessed as inhibition of pervanadate-induced sALCAM release incubated for 30 mins prior to pervanadate induction measured after 90 mins by ELISA; type: cell-based
SK-OV-3 = test: Cytotoxicity against human SKOV3 cells transfected with luciferase gene assessed as cell viability at 0.01 to 10 uM after 24 to 72 hrs by MTT assay; type: cell-based; details: sk-ov-3, 10 µM
[11] = biological target: T1, Disintegrin and metalloproteinase domain-containing protein 17; test: Inhibition of ADAM-17 in human SKOV3 cells transfected with luciferase gene assessed as inhibition of EGF-induced sALCAM release incubated for 30 mins prior to EGF induction measured after 18 hrs by ELISA; type: cell-based, SK-OV-3
[12] = biological target: T1, Disintegrin and metalloproteinase domain-containing protein 17; test: Inhibition of ADAM-17 in human A2780 cells assessed as inhibition of EGF-induced sALCAM release incubated for 30 mins prior to EGF induction measured after 18 hrs by ELISA; type: cell-based

Matrix metalloproteinase-9, sequence (P14780 whole entry): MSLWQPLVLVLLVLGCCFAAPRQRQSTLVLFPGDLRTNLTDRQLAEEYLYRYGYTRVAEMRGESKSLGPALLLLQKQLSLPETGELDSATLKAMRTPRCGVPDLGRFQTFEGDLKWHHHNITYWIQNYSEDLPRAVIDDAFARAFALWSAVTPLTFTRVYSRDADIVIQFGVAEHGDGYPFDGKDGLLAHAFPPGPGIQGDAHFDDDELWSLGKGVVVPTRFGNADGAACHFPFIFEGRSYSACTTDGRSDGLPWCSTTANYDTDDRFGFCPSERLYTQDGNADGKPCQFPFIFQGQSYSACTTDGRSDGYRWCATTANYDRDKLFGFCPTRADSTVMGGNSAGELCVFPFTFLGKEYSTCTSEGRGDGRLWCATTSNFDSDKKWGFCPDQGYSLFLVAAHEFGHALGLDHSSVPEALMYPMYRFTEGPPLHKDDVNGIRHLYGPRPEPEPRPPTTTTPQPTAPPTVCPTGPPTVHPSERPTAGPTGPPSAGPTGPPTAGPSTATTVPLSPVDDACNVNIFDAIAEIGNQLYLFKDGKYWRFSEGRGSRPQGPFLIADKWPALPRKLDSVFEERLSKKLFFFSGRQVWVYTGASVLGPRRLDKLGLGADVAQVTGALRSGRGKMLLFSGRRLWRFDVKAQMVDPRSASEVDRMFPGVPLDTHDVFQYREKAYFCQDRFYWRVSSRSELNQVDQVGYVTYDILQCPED

Structure (SMILES) | IC50 [1] [nM] | IC50 [2] [nM] | IC50 [3] [µM] | IC50 [4] [nM] | IC50 (Interstitial collagenase) [µM] | IC50 [5] [nM] | IC50 [6] [nM] | Activity [7] | Activity (A2780) | IC50 [8] [µM] | IC50 [9] [nM] | IC50 [10] [nM] | Activity (SK-OV-3) | IC50 [11] [µM] | IC50 [12] [nM]
CC#CCOc1ccc(S(=O)(=O)NCC(=O)NO)cc1 | 890 | 17 | 2.9 | 110 | 28 |  |  |  |  |  |  |  |  |  | 
O=C(NCCC[C@@H](NS(=O)(=O)c1ccc(OCc2cc(Br)cc(Br)c2)cc1)C(=O)NO)OCc1ccccc1 | 4400 | 11 | 68 | 1440 | 370 | 350 | 300 | Non-toxic | Non-toxic | 7.63 | 274 | 349 | Non-toxic | 5.64 | 10000
O=C(CNS(=O)(=O)c1ccc(OCc2ccc(-c3ccccc3)cc2)cc1)NO | 690 | 640 | 72 | 48 | > 500 |  |  |  |  |  |  |  |  |  | 
O=C(CNS(=O)(=O)c1ccc(OCc2cc(Br)cc(-c3cccnc3)c2)cc1)NO |  | 500 | 21.4 | 1050 | > 500 |  |  |  |  |  |  |  |  |  | 
COc1ccc(-c2cc(Br)cc(COc3ccc(S(=O)(=O)NCC(=O)NO)cc3)c2)cc1 |  | 320 | 170 | 3800 | > 200 |  |  |  |  |  |  |  |  |  | 
O=C(CNS(=O)(=O)c1ccc(OCc2ccc(F)cc2)cc1)NO | 42 | 145 | 0.59 | 3 | 32 |  |  |  |  |  |  |  |  |  | 
CC#CCOc1ccc(S(=O)(=O)N[C@H](CCNC(=O)OCc2ccccc2)C(=O)NO)cc1 |  |  |  |  |  | 14 |  | Non-toxic | Non-toxic |  | 26 | < 10 | Non-toxic | 0.966 | 1440
NC(=O)NCCC[C@@H](NS(=O)(=O)c1ccc(OCc2cc(Br)cc(Br)c2)cc1)C(=O)NO |  |  |  |  | > 500 | 58 |  | Non-toxic | Non-toxic | 0.651 | 45 | < 10 | Non-toxic | 4.27 | 845
O=C(CNS(=O)(=O)c1ccc(OCc2ccc(OC(F)(F)F)cc2)cc1)NO | 37 | 200 | 7.2 | 7.5 | 74 |  |  |  |  |  |  |  |  |  | 
O=C(CNS(=O)(=O)c1ccc(OCc2cccc(Br)c2)cc1)NO | 60 | 104 | 1.6 | 15 | > 500 |  |  |  |  |  |  |  |  |  | 

Source: ChEMBL document CHEMBL2429772, “Selective arylsulfonamide inhibitors of ADAM-17: hit optimization and activity in ovarian cancer cell models” (J Med Chem, 2013)
